IC50 data for 16 molecules are collected here from ChEMBL document CHEMBL3421573, “Synthesis of new ent-labdane diterpene derivatives from andrographolide and evaluation on cytotoxic activities” (Bioorg Med Chem Lett, 2015).

Assay type in all cases: functional, cell-based; call rule not given here
Test [1] in a line: Cytotoxicity against human NTUB1 cells after 48 hrs by MTT assay. The settings on record: NTUB1, 48 h. The method, boiled down: (§1)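 Samples dissolved in DMSO (0.1%); cis-platin included as positive control. IC50 taken as the drug concentration giving 50% growth inhibition, in µM.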
In general terms: Tetrazolium assays rely on reduction of a dye to a coloured formazan, in cell work by metabolically active cells.

For the next test, the system named is MCF7. Description: Cytotoxicity against human MCF7 cells after 48 hrs by MTT assay. The method, boiled down:
as §1

In a further test the test system is MDA-MB-231. Description: Cytotoxicity against human MDA-MB-231 cells after 48 hrs by MTT assay. The method, boiled down: as §1
Test [2] can be described thus: Cytotoxicity against human NP14 cells after 48 hrs by MTT assay. To be noted: NP14, 48 h. The method, boiled down:
as §1

Setting [3] is: Homo sapiens, MCF7, 48 h, read-out: IC50.
Setting [4] is: Homo sapiens, MDA-MB-231, 48 h, read-out: IC50.

Each structure is given as a SMILES string. Some results are limits rather than exact numbers.

For the molecule `C=C1CC[C@@H]2[C@](C)(CO)[C@H](O)CC[C@@]2(C)[C@@H]1CCc1ccoc1`, the IC50 (as a rule, the concentration at which inhibition is half-maximal) in test [1] was 39.8 µM; in the test on MCF7 (setting [3]) it was 79.5 µM; in the test with MDA-MB-231 (setting [4]), more than 100 µM; in test [2], 53.3 µM.
`C=C1CC[C@@H]2[C@](C)(COC(=O)c3ccc([N+](=O)[O-])cc3)[C@H](O)CC[C@@]2(C)[C@@H]1CCc1ccoc1`: the IC50 in test [1] was 23.8 µM; in the test on MCF7 (setting [3]) it was 62.1 µM; in the test with MDA-MB-231 (setting [4]), 37.5 µM; in test [2], 80.9 µM.
As for `C=C1CC[C@@H]2[C@](C)(COC(=O)CC)[C@H](OC(=O)CC)CC[C@@]2(C)[C@@H]1CCc1ccoc1`, the IC50 was 42.9 µM in test [1], more than 100 µM in the test on MCF7 (setting [3]), 40.4 µM in the test with MDA-MB-231 (setting [4]) and 94.2 µM in test [2].
For `C=C1CC[C@@H]2[C@](C)(COC(=O)c3ccc(OC)cc3)[C@H](O)CC[C@@]2(C)[C@@H]1CCc1ccoc1`, the IC50 is 26.3 µM in test [1], 25.2 µM in the test with MCF7 (setting [3]), 28.6 µM with MDA-MB-231 (setting [4]) and 40.4 µM in test [2].
With `C=C1CC[C@@H]2[C@](C)(CO)[C@H](O)CC[C@@]2(C)[C@@H]1CC(O)c1ccoc1` (some centres undefined), the IC50 (in test [1]; in the test on MCF7 (setting [3]); with MDA-MB-231 (setting [4]); in test [2]) was more than 100 µM each time.
Take `C=C1CC[C@H]2[C@@](C)(CCC(=O)[C@@]2(C)CO)[C@@H]1CCc1ccoc1`: the IC50 was 63.1 µM in test [1], 87.3 µM in the test with MCF7 (setting [3]), 71.2 µM with MDA-MB-231 (setting [4]) and 43.2 µM in test [2].
For `C[C@]1(CO)[C@H]2CCC(=O)[C@@H](CCc3ccoc3)[C@]2(C)CC[C@H]1O`, the IC50 in test [1] was more than 100 µM; in the test with MCF7 (setting [3]), more than 100 µM; in the test on MDA-MB-231 (setting [4]), 56.3 µM; in test [2], more than 100 µM.
For the molecule `C=C1[C@H](O)C[C@@H]2[C@](C)(COC(=O)CC)[C@H](OC(=O)CC)CC[C@@]2(C)[C@@H]1CCc1ccoc1`, the IC50 in test [1] worked out at 29.6 µM; in the test with MCF7 (setting [3]), 44 µM; with MDA-MB-231 (setting [4]), 40.9 µM; in test [2], 27.7 µM.
The like results for `C=C1CC[C@@H]2[C@](C)(CO)[C@H](O)CC[C@@]2(C)[C@@H]1CC(O)C1=CCOC1=O` (some centres undefined) were, in that order, 14.9 µM, 78 µM, 27.6 µM and 49.4 µM.
For the molecule `C=C1CC[C@@H]2[C@](C)(COC(=O)CC)[C@H](OC(=O)CC)CC[C@@]2(C)[C@@H]1CC(OC(=O)CC)c1ccoc1` (some centres undefined), the IC50 in test [1] is 89.7 µM; with MCF7 (setting [3]), more than 100 µM; in the test on MDA-MB-231 (setting [4]), more than 100 µM; in test [2], 43.1 µM.
In the case of `C=C1CC[C@@H]2[C@](C)(CO)[C@H](O)CC[C@@]2(C)[C@@H]1C/C=C1/C(=O)OC[C@H]1O` [ANDROGRAPHOLIDE], the IC50 in test [1] is 32.5 µM; with MCF7 (setting [3]) it was 30.8 µM; with MDA-MB-231 (setting [4]) it was 16.6 µM; in test [2], 21.2 µM.
For the molecule `C=C1CC[C@@H]2[C@](C)(CO)[C@H](O)CC[C@@]2(C)[C@@H]1CCC1=CCOC1=O` [DEOXYANDROGRAPHOLIDE], the IC50 in test [1] is more than 100 µM; in the test with MCF7 (mcf7), “Not Active”; with MDA-MB-231 (mda-mb-231), “Not Active”; in test [2], more than 100 µM.
Turning to `C=C1CC[C@@H]2[C@](C)(COC(c3ccccc3)(c3ccccc3)c3ccccc3)[C@H](OC(C)=O)CC[C@@]2(C)[C@@H]1CC(OC(C)=O)C1=CCOC1=O` (some centres undefined), the IC50 in test [1] was 8.45 µM; with MCF7 (setting [3]), 6.41 µM; in the test with MDA-MB-231 (setting [4]) it was 6.37 µM; in test [2], 14.3 µM.
For `C=C1CC[C@@H]2[C@](C)(COC(=O)COc3ccccc3)[C@H](O)CC[C@@]2(C)[C@@H]1CCc1ccoc1` the same measures were more than 100 µM, 36.8 µM, 35 µM and 18.6 µM.
For `C=C1CC[C@@H]2[C@](C)(COC(=O)C(Cl)Cl)[C@H](OC(=O)C(Cl)Cl)CC[C@@]2(C)[C@@H]1CCc1ccoc1`, the IC50 in test [1] was found to be 11.2 µM; in the test with MCF7 (setting [3]), 22.9 µM; with MDA-MB-231 (setting [4]), 2.64 µM; in test [2], 4.42 µM.
Regarding `C=C1CC[C@@H]2[C@](C)(COC(=O)c3ccc([N+](=O)[O-])cc3)[C@H](OC(=O)c3ccc([N+](=O)[O-])cc3)CC[C@@]2(C)[C@@H]1CCc1ccoc1`, the IC50 (in test [1]; in the test on MCF7 (setting [3]); in the test with MDA-MB-231 (setting [4]); in test [2]) was more than 100 µM each time.
